Data set [1] addresses T1, Integrin alpha-V/beta-3 (Homo sapiens, UniProt P05106+P06756). Put plainly: Inhibition of human vitronectin binding to human integrin alphavbeta3 receptor after 1 hr by ELISA. The format is protein-complex assay.
Data set [2] deals with Integrin alpha-IIb/beta-3 (Homo sapiens, UniProt P05106+P08514). Put plainly: Inhibition of human fibronectin binding to human Integrin alpha2b beta3 receptor incubated for 1 hr by ELISA. The format is protein-complex assay. For orientation: An ELISA detects its analyte on a solid surface through an enzyme-linked reagent.
Chain of Integrin alpha-IIb/beta-3 (P05106 27-788 limits assumed): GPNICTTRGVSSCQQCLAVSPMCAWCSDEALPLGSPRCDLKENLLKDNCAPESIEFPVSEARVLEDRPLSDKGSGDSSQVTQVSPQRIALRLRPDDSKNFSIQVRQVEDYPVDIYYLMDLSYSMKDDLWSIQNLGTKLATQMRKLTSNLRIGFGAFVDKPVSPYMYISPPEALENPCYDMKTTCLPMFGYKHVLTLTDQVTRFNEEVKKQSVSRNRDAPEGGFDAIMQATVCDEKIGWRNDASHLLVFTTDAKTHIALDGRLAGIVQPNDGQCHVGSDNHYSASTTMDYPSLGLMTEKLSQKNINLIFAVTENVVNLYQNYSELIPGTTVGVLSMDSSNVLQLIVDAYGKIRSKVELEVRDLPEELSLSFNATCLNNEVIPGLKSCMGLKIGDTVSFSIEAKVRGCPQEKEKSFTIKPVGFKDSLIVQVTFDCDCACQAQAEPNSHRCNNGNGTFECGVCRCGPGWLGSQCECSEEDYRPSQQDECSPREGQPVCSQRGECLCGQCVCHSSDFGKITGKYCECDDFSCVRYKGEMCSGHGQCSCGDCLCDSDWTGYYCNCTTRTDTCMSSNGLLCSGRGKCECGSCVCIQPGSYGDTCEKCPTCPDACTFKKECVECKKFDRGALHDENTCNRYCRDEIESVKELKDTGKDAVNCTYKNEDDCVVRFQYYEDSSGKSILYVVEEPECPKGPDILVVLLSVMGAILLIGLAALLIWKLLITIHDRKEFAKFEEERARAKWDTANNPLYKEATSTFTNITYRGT
Chain of Integrin alpha-IIb/beta-3 (P08514 32-887 limits assumed): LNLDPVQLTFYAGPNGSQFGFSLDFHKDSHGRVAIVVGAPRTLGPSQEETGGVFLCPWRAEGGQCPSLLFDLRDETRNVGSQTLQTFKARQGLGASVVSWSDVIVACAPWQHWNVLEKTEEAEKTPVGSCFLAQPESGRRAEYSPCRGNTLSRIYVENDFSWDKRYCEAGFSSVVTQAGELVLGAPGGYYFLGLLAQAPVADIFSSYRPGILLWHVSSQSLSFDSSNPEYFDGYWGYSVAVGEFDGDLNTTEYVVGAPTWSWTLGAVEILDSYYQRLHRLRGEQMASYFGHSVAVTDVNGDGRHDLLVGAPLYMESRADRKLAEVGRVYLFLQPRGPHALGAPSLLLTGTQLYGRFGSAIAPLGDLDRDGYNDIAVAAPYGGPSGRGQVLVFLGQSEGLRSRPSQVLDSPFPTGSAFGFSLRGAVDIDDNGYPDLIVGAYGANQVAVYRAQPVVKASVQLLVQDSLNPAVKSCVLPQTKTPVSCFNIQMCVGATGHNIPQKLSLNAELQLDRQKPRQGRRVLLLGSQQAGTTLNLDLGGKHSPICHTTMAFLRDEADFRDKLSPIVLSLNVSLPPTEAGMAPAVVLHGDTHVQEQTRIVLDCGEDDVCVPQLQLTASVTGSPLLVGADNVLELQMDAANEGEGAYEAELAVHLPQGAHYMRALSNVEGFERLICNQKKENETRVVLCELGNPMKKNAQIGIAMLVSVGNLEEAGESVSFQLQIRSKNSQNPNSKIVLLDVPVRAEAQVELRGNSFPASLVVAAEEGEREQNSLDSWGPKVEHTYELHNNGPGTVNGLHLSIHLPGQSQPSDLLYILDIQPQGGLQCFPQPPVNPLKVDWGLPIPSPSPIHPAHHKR
Chain of Integrin alpha-IIb/beta-3 (P08514 891-1039 limits assumed): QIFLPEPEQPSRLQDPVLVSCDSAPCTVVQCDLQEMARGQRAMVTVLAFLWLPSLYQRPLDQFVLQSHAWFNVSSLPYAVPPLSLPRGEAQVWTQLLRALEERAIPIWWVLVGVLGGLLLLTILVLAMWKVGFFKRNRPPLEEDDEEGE
For data set [3], the target named is Integrin alpha-5/beta-1 (Homo sapiens, UniProt P05556+P08648). Put plainly: Inhibition of human fibronectin binding to human integrin alpha5beta1 incubated for 1 hr by ELISA. Format: protein-complex assay.
Chain of Integrin alpha-5/beta-1 (P05556 21-798 limits assumed): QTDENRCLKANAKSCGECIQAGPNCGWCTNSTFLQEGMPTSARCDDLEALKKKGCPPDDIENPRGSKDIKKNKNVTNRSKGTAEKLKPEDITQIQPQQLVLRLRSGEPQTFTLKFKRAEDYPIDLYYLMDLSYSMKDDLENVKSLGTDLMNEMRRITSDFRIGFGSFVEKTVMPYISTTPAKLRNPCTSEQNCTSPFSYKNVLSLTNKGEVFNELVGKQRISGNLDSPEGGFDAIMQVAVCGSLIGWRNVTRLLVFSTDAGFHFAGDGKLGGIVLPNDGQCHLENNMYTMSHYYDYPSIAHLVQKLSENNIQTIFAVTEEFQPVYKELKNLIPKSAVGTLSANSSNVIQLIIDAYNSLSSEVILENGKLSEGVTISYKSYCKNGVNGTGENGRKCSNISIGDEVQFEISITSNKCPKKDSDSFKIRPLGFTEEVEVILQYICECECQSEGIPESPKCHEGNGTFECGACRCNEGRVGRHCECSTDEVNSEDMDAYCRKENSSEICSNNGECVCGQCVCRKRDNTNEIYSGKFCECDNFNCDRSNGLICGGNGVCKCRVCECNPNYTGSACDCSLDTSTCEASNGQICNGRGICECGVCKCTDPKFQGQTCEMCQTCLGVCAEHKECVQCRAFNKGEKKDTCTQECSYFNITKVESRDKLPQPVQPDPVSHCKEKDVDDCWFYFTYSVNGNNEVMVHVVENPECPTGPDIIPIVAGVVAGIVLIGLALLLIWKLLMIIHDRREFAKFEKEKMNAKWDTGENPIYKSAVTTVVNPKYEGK
Chain of Integrin alpha-5/beta-1 (P08648 42-894 limits assumed): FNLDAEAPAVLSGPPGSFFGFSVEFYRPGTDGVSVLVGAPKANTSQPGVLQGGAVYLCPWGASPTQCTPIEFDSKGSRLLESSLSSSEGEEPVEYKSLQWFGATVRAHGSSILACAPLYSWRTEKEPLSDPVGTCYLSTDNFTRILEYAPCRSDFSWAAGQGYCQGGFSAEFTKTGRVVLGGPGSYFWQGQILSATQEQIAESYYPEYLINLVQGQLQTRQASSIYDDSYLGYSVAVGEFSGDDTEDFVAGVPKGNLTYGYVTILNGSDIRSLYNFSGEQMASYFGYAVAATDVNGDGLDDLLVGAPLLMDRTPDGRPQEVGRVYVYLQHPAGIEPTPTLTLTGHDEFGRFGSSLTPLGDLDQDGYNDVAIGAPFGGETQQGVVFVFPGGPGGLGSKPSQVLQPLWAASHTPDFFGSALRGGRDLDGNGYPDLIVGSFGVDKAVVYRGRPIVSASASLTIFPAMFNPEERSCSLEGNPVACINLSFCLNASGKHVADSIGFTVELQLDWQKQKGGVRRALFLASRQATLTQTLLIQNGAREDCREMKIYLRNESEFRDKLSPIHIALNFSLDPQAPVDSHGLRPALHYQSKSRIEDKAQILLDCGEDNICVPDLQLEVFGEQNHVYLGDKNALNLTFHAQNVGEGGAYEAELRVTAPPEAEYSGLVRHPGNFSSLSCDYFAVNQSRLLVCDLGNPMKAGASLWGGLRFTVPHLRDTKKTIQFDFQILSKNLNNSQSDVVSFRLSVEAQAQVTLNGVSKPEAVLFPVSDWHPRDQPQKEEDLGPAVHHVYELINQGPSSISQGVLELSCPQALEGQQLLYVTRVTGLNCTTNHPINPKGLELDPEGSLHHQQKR
Chain of Integrin alpha-5/beta-1 (P08648 895-1049 limits assumed): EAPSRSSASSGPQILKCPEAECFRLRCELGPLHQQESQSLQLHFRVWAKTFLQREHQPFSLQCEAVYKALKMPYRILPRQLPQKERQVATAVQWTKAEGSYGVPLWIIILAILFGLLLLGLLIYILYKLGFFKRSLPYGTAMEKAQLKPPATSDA
A short description of data set [4]: Half-life in human plasma at 500 uM incubated for 24 hrs and measured up to 24 hrs by LC-MS analysis. The format is ADME, cell-free. The essentials:
(§1)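 Compound from DMSO stock (final DMSO ≤1%) in human citrate plasma, pH 7.5, incubated at 37 °C, 400 rpm, for 24 h. Aliquots were taken at 0, 1, 3, 6, 8 and 24 h and quenched with cold acetonitrile containing warfarin (50 µM final) as internal standard, then centrifuged. Supernatant was run by LC-MS; UV peak area was compared with the internal standard.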

Data set [5] deals with T1, Integrin alpha-V/beta-3. Put plainly: Binding affinity to integrin alphavbeta3 receptor in human WM115 cells assessed as inhibition of cell adhesion to vitronectin after 0.5 hr by fluorescence assay. The format is cell-based.
A short description of data set [6]: Half-life in human plasma at 250 uM incubated for 24 hrs and measured up to 24 hrs by LC-MS analysis. The format is ADME, cell-free. In short, it runs like this: as §1

As usually defined, the IC50 is the concentration that gives 50% inhibition. A word on the half-life: it is how long it takes for the measured level to halve. A high value points to slow decline.

T1 sequence (P05106 27-788 limits assumed): as the sequence (P05106 27-788 limits assumed) above
T1 sequence (P06756 31-889 limits assumed): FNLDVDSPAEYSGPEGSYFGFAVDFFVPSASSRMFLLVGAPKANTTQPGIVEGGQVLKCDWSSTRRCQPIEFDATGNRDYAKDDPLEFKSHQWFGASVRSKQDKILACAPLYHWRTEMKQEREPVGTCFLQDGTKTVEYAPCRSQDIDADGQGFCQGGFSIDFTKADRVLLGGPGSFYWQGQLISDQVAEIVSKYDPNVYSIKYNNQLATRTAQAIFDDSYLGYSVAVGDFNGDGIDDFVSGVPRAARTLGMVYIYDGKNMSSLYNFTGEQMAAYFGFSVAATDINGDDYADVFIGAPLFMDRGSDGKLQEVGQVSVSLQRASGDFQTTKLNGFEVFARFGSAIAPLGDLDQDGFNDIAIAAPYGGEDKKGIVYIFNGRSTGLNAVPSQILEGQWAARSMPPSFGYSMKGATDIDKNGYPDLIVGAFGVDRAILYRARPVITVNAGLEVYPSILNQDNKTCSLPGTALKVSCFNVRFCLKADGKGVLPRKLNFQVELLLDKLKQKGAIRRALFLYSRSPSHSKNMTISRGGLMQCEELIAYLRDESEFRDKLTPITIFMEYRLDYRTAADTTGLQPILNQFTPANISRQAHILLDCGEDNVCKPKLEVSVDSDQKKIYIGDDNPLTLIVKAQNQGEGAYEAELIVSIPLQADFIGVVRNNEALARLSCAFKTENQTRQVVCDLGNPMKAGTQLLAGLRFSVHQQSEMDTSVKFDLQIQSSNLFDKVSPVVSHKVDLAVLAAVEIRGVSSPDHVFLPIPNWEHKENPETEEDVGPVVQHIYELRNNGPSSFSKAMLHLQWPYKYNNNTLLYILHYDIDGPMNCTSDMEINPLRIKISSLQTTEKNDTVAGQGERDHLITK
T1 sequence (P06756 891-1048 limits assumed): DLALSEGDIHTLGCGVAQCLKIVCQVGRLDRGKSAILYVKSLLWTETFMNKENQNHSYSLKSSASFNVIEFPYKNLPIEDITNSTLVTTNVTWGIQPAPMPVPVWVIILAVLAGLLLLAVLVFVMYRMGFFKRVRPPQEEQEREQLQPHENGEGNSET

For `CN1C(=O)[C@H](Cc2ccccc2)NC(=O)[C@H](CC(=O)O)NC(=O)CNC(=O)[C@H](CCCNC(=N)N)NC(=O)c2cccc(c2)-c2cccc3c(c[nH]c23)C[C@@H]1C(N)=O`, the IC50 is 5.4 to 13.9 nM in data set [1], 5800 nM in data set [2], 547 nM in data set [3] and 9400 nM in data set [5]. Moreover, the half-life at 500 µM in data set [4] is above 1440 min.

`CCN(CC)CCOC(=O)c1ccc(N)cc1` [PROCAINE] had a half-life at 250 µM in data set [6] of 30 min.

With `CN1C(=O)[C@H](Cc2ccccc2)NC(=O)[C@H](CC(=O)O)NC(=O)CNC(=O)[C@H](CCCNC(=N)N)NC(=O)c2ccc(cc2)-c2cccc3c(c[nH]c23)C[C@@H]1C(N)=O`, the IC50 in data set [1] is 23 nM; in data set [2] it was above 10000 nM; in data set [3], 835 nM; in data set [5], 11100 nM.

On to `CN1C(=O)[C@H](CC(=O)O)NC(=O)CNC(=O)[C@H](CCCNC(=N)N)NC(=O)c2ccc(cc2)-c2cccc3c(c[nH]c23)C[C@H]1C(N)=O`, for which the 50% inhibitory concentration (IC50) in data set [1] was 239 nM; in data set [3] it was above 10000 nM; in data set [5], above 500000 nM.

For `N=C(N)NCCC[C@@H]1NC(=O)c2ccc(cc2)-c2cccc3c(c[nH]c23)C[C@H](C(N)=O)NC(=O)[C@H](CC(=O)O)NC(=O)CNC1=O`, the concentration for half-maximal inhibition (IC50) in data set [1] is 41.3 nM; in data set [2], above 10000 nM; in data set [3], 5940 nM; in data set [5], above 500000 nM.

Take `CN1C(=O)[C@H](Cc2ccccc2)NC(=O)[C@H](CC(=O)O)NC(=O)CNC(=O)[C@H](CCCNC(=N)N)NC(=O)CCCc2cccc3c(c[nH]c23)C[C@@H]1C(N)=O`: the IC50 is 34 nM in data set [1], 154 nM in data set [3] and above 500000 nM in data set [5].

For the compound `N=C(N)NCCC[C@@H]1NC(=O)c2cccc(c2)-c2cccc3c(c[nH]c23)C[C@@H](C(N)=O)NC(=O)[C@H](CC(=O)O)NC(=O)CNC1=O`, the concentration for half-maximal inhibition (IC50) was 19 nM in data set [1], 8030 nM in data set [3] and above 500000 nM in data set [5].

In the case of `CN1C(=O)[C@H](Cc2ccccc2)NC(=O)[C@H](CC(=O)O)NC(=O)CNC(=O)[C@H](CCCNC(=N)N)NC(=O)CCc2cccc3c(c[nH]c23)C[C@@H]1C(N)=O`, the IC50 in data set [1] amounted to 12.8 nM; in data set [2] it was 5030 nM; in data set [3] it was 325 nM; in data set [5], 250000 nM.

Regarding `N=C(N)NCCC[C@@H]1NC(=O)c2ccc(cc2)-c2cccc3c(c[nH]c23)C[C@@H](C(N)=O)NC(=O)[C@@H](Cc2ccccc2)NC(=O)[C@H](CC(=O)O)NC(=O)CNC1=O`, the IC50 is 579 nM in data set [1], 5670 nM in data set [3] and above 500000 nM in data set [5].

Consider `N=C(N)NCCC[C@@H]1NC(=O)c2cccc(c2)-c2cccc3c(c[nH]c23)C[C@@H](C(N)=O)NC(=O)[C@@H](Cc2ccccc2)NC(=O)[C@H](CC(=O)O)NC(=O)CNC1=O`, for which the 50% inhibitory concentration (IC50) is 65 nM in data set [1], 983 nM in data set [3] and above 500000 nM in data set [5].

With `CN1C(=O)[C@H](Cc2ccccc2)NC(=O)[C@H](CC(=O)O)NC(=O)CNC(=O)[C@H](CCCNC(=N)N)NC(=O)c2ccc(cc2)-c2ccc3c(c[nH]c3c2)C[C@@H]1C(N)=O`, the IC50 in data set [1] is 14.9 nM; in data set [2], above 10000 nM; in data set [3], 2720 nM; in data set [5] it was 244000 nM.

`N=C(N)NCCC[C@@H]1NC(=O)c2ccc(cc2)-c2ccc3c(c[nH]c3c2)C[C@H](C(N)=O)NC(=O)[C@H](Cc2ccccc2)NC(=O)[C@H](CC(=O)O)NC(=O)CNC1=O`: the half-maximal inhibitory concentration (IC50) in data set [1] was 59.2 nM; in data set [3], above 10000 nM; in data set [5], 310000 nM.

With `CN1C(=O)[C@H](Cc2ccccc2)NC(=O)[C@H](CC(=O)O)NC(=O)CNC(=O)[C@H](CCCNC(=N)N)NC(=O)CCCCCc2cccc3c(c[nH]c23)C[C@@H]1C(N)=O`, the values for the IC50 in data set [1], in data set [3] and in data set [5] were 38.9 nM, 419 nM and above 500000 nM, respectively.

As for `N=C(N)NCCC[C@@H]1NC(=O)c2ccc(cc2)-c2cccc3c(c[nH]c23)C[C@@H](C(N)=O)NC(=O)[C@H](CC(=O)O)NC(=O)CNC1=O`, the concentration for half-maximal inhibition (IC50) in data set [1] is 491 nM; in data set [3], 3660 nM; in data set [5], above 500000 nM.

For the compound `CN1C(=O)[C@@H](Cc2ccccc2)NC(=O)[C@H](CC(=O)O)NC(=O)CNC(=O)[C@H](CCCNC(=N)N)NC(=O)c2ccc(cc2)-c2cccc3c(c[nH]c23)C[C@H]1C(N)=O`, the half-maximal inhibitory concentration (IC50) in data set [1] is 95.2 nM; in data set [3] it was 2160 nM; in data set [5], above 500000 nM.

Turning to `CN1C(=O)[C@H](Cc2ccccc2)NC(=O)[C@H](CC(=O)O)NC(=O)CNC(=O)[C@H](CCCNC(=N)N)NC(=O)CCCCc2cccc3c(c[nH]c23)C[C@@H]1C(N)=O`, the half-maximal inhibitory concentration (IC50) in data set [1] was 36.2 nM; in data set [3], 563 nM; in data set [5], above 500000 nM.

As to `N=C(N)NCCC[C@@H]1NC(=O)c2ccc(cc2)-c2cccc3c(c[nH]c23)C[C@H](C(N)=O)NC(=O)[C@H](Cc2ccccc2)NC(=O)[C@H](CC(=O)O)NC(=O)CNC1=O`, the half-maximal inhibitory concentration (IC50) in data set [1] was 17.7 nM; in data set [2], above 10000 nM; in data set [3], 9290 nM; in data set [5] it was 51000 nM.

In the case of `CN1C(=O)[C@H](CC(=O)O)NC(=O)CNC(=O)[C@H](CCCNC(=N)N)NC(=O)c2ccc(cc2)-c2cccc3c(c[nH]c23)C[C@@H]1C(N)=O`, the IC50 in data set [1] was 537 nM; in data set [3] it was above 10000 nM; in data set [5], above 500000 nM.

For `CN1C(=O)[C@H](Cc2ccccc2)NC(=O)[C@H](CC(=O)O)NC(=O)CNC(=O)[C@H](CCCNC(=N)N)NC(=O)c2ccccc2-c2cccc3c(c[nH]c23)C[C@@H]1C(N)=O`, the concentration for half-maximal inhibition (IC50) amounted to 64.6 nM in data set [1], 1.92 nM in data set [3] and 158000 nM in data set [5].

The values above are taken from ChEMBL document CHEMBL4373697, “Cyclization of RGD Peptides by Suzuki-Miyaura Cross-Coupling” (J Med Chem, 2019).
